Test results: ChEMBL document CHEMBL1131098, “Synthesis and antitumor activity of 4-aminomethylthioxanthenone and 5-aminomethylbenzothiopyranoindazole derivatives” (J Med Chem, 1998)
The source made the active and inactive calls.

What was measured:
Mus musculus [1] = experiment: compound was tested for maximum tolerated dose administarted iv (mg/kg); format: functional
In short: (§1)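 BDF1 mice were implanted bilaterally sc on day 0 with 30–60-mg Panc03 tumor fragments. Intravenous chemotherapy began 3 days after implantation. The maximum tolerated dose was defined as the LD10 or less and was expressed in mg/kg.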

Mus musculus [2] = species: Mus musculus; experiment: Tumor growth inhibition was measured as ratio of median tumor burden in the treatment group*100(T) / median tumor burden in the control group(C);g= not active signifies %T/C>42; format: functional, organism-based
In short: (§2)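 BDF1 mice implanted bilaterally sc with 30–60-mg Panc03 fragments on day 0. Dosing iv at the maximum tolerated dose (LD10 or less), starting 3 days after implantation. Tumor growth inhibition expressed as %T/C; %T/C > 42 counted as not active.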

Mus musculus [3] = experiment: In vivo antitumor activity measured in mice against the Colon26/A murine solid tumors.; format: functional
Mus musculus [4] = experiment: In vivo antitumor activity measured in mice against the Colon38 murine solid tumors.; format: functional
Mus musculus [5] = experiment: In vivo antitumor activity measured in mice against the Colon51 murine solid tumors.; format: functional
Mus musculus [6] = experiment: In vivo antitumor activity measured in mice against the Mam16/C murine solid tumors.; format: functional
Mus musculus [7] = experiment: In vivo antitumor activity measured in mice against the Panc 02 murine solid tumors.; format: functional
Mus musculus [8] = species: Mus musculus; experiment: The long term cures (LTC) value is the number of mice in a group with no palpable tumor.; format: functional
In short: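 Panc03-bearing BDF1 mice (bilateral sc fragments) dosed iv at the maximum tolerated dose from day 3. Long-term cure is a mouse with no palpable tumor after at least 86 days, reported as cured mice over total mice per treatment group.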

Mus musculus [9] = experiment: Maximum tolerated dose administarted iv (mg/kg) to mice; format: functional; in short: as §1
Mus musculus [10] = species: Mus musculus; experiment: compound was tested for murine tumor growth inhibition,T/C value ([…]/control) in mice.; format: functional; in short: as §2

Structure (SMILES)	MTD (Mus musculus [1]) [mg/kg]	T/C (Mus musculus [2])	T/C (Mus musculus [3]) [%]	T/C (Mus musculus [6]) [%]	T/C (Mus musculus [7]) [%]	also measured
CCN(CC)CCNc1ccc(CN)c2sc3ccc(Br)cc3c(=O)c12	967	inactive				
CCN(CC)CCNc1ccc(CNC)c2sc3ccc(Br)cc3c(=O)c12	345	inactive				
CCN(CC)CCNc1ccc(CNS(C)(=O)=O)c2sc3ccccc3c(=O)c12			29	6	23	T/C (Mus musculus [4]): 0%; T/C (Mus musculus [5]): 14%; LTC (Mus musculus [8]): 0.6
CCN(CC)CCNc1ccc(CNS(=O)(=O)c2ccc(Cl)cc2)c2sc3ccccc3c(=O)c12		inactive				MTD (Mus musculus [9]): >1500 mg/kg
COc1cccc2c1C(=O)c1c(O)c3c(c(O)c1C2=O)C[C@@](O)(C(=O)CO)C[C@@H]3O[C@H]1C[C@H](N)[C@H](O)[C@H](C)O1 [DOXORUBICIN]			7	0	35	T/C (Mus musculus [4]): 0%; T/C (Mus musculus [5]): 21%; LTC (Mus musculus [8]): 0.2
O=P1(N(CCCl)CCCl)NCCCO1 (stereo unspecified) [CYCLOPHOSPHAMIDE ANHYDROUS]			8	0	36	
CCN(CC)CCNc1ccc(CNS(C)(=O)=O)c2sc3ccc(Br)cc3c(=O)c12	1281	inactive				
CCN(CC)CCNc1ccc(CN2C(=O)c3ccccc3C2=O)c2sc3ccccc3c(=O)c12						T/C (Mus musculus [10]): 38%
CCN(CC)CCN(C)c1ccc(CNC)c2sc3ccccc3c(=O)c12		inactive				MTD (Mus musculus [9]): 1506 mg/kg
